Laboratory results reported in ChEMBL document CHEMBL4689842, “EUbOPEN Chemogenomics Library wave 1” (2021).
Where “and” joins values, the source holds several entries; their conditions need not be identical. Equal entries are not always repeated.

System: Fibroblast
Assay: Multiplex assay against human fibroblast
Assay type: toxicity, cell-based
How it was run: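 On a CQ1 microscope at 37°C and 5% CO2, live cells were imaged after compound addition. They had been stained at seeding with Hoechst33342, BioTracker Green Microtubule Cytoskeleton Dye, MitoTracker Red and Annexin V Alexa Fluor 680. CellPathfinder machine-learning gating assigned cells to Hoechst high-intensity objects or normal cells, normal cells to healthy, pyknosed or fragmented nuclei, and pyknosed cells to mitotic or apoptotic. Tubulin, mitochondrial-mass and membrane-permeability phenotypes are per cents of healthy-nucleus cells.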

[1] = 12 h, 10 µM, compound concentration 10 uM, replicate 1
[2] = 12 h, 10 µM, compound concentration 10 uM, replicate 2
[3] = 24 h, 10 µM, compound concentration 10 uM, replicate 1
[4] = 24 h, 10 µM, compound concentration 10 uM, replicate 2
[5] = 12 h, 1 µM, compound concentration 1 uM, replicate 1
[6] = 12 h, 1 µM, compound concentration 1 uM, replicate 2
[7] = 24 h, 1 µM, compound concentration 1 uM, replicate 1
[8] = 24 h, 1 µM, compound concentration 1 uM, replicate 2
[9] = 48 h, 1 µM, compound concentration 1 uM, replicate 1
[10] = 48 h, 1 µM, compound concentration 1 uM, replicate 2
[11] = 48 h, 10 µM, compound concentration 10 uM, replicate 1
[12] = 48 h, 10 µM, compound concentration 10 uM, replicate 2

CN1C(=O)c2sccc2N(C)c2nc(Nc3ccc(S(N)(=O)=O)cc3)ncc21
Population Apoptotic (%) [1]: 73% and 80% | Population Fragmented Nuclei (%) [1]: 30% and 28% | Population Healthy Nuclei (%) [1]: 50% and 56% | Population Hoechst High Intensity Objects (%) [1]: 9% and 15% | Population Membrane Permeable-Phenotype (%) [1]: 7% and 4% | Population Mitochondria Different-Phenotype (%) [1]: 7% | Population Mitotic Cells (%) [1]: 26% and 20% | Population Normal (%) [1]: 90% and 84% | Population Pyknosed Nuclei (%) [1]: 18% and 14% | Population Tubulin-Different-Phenotype (%) [1]: 3% and 7% | Total Cell Count [1]: 224 and 198 | Population Fragmented Nuclei (%) [2]: 52% | Population Healthy Nuclei (%) [2]: 36% and 33% | Population Hoechst High Intensity Objects (%) [2]: 32% and 34% | Population Membrane Permeable-Phenotype (%) [2]: 13% and 8% | Population Mitochondria Different-Phenotype (%) [2]: 13% and 0% | Population Mitotic Cells (%) [2]: 42% and 100% | Population Normal (%) [2]: 67% and 65% | Population Pyknosed Nuclei (%) [2]: 11% and 13% | Population Tubulin-Different-Phenotype (%) [2]: 4% and 0% | Total Cell Count [2]: 91 and 55 | Population Apoptotic (%) [3]: 55% and 72% | Population Fragmented Nuclei (%) [3]: 23% and 27% | Population Healthy Nuclei (%) [3]: 60% and 52% | Population Hoechst High Intensity Objects (%) [3]: 14% and 16% | Population Membrane Permeable-Phenotype (%) [3]: 8% | Population Mitochondria Different-Phenotype (%) [3]: 2% | Population Mitotic Cells (%) [3]: 44% and 27% | Population Normal (%) [3]: 85% and 83% | Population Pyknosed Nuclei (%) [3]: 15% and 20% | Population Tubulin-Different-Phenotype (%) [3]: 5% and 3% | Total Cell Count [3]: 219 and 217 | Population Apoptotic (%) [4]: 45% and 50% | Population Fragmented Nuclei (%) [4]: 59% and 52% | Population Healthy Nuclei (%) [4]: 23% and 36% | Population Hoechst High Intensity Objects (%) [4]: 33% and 37% | Population Membrane Permeable-Phenotype (%) [4]: 0% | Population Mitochondria Different-Phenotype (%) [4]: 6% and 0% | Population Mitotic Cells (%) [4]: 54% and 50% | Population Normal (%) [4]: 66% and 62% | Population Pyknosed Nuclei (%) [4]: 17% and 11% | Population Tubulin-Different-Phenotype (%) [4]: 6% and 15% | Total Cell Count [4]: 96 and 58

C=CC(=O)Nc1cccc(C(=O)Nc2ccc(Nc3cc(-c4[nH]c(SC)nc4C)ccn3)cc2)c1
Population Apoptotic (%) [5]: 69% | Population Fragmented Nuclei (%) [5]: 23% | Population Healthy Nuclei (%) [5]: 43% | Population Hoechst High Intensity Objects (%) [5]: 11% | Population Membrane Permeable-Phenotype (%) [5]: 28% | Population Mitochondria Different-Phenotype (%) [5]: 8% | Population Mitotic Cells (%) [5]: 30% | Population Normal (%) [5]: 88% | Population Pyknosed Nuclei (%) [5]: 33% | Population Tubulin-Different-Phenotype (%) [5]: 36% | Total Cell Count [5]: 131 | Population Apoptotic (%) [6]: 0% | Population Fragmented Nuclei (%) [6]: 2% | Population Healthy Nuclei (%) [6]: 94% | Population Hoechst High Intensity Objects (%) [6]: 14% | Population Membrane Permeable-Phenotype (%) [6]: 0% | Population Mitochondria Different-Phenotype (%) [6]: 7% | Population Mitotic Cells (%) [6]: 100% | Population Normal (%) [6]: 85% | Population Pyknosed Nuclei (%) [6]: 2% | Population Tubulin-Different-Phenotype (%) [6]: 23% | Total Cell Count [6]: 112 | Population Apoptotic (%) [1]: 50% | Population Fragmented Nuclei (%) [1]: 27% | Population Healthy Nuclei (%) [1]: 50% | Population Hoechst High Intensity Objects (%) [1]: 19% | Population Membrane Permeable-Phenotype (%) [1]: 18% | Population Mitochondria Different-Phenotype (%) [1]: 13% | Population Mitotic Cells (%) [1]: 50% | Population Normal (%) [1]: 80% | Population Pyknosed Nuclei (%) [1]: 22% | Population Tubulin-Different-Phenotype (%) [1]: 29% | Total Cell Count [1]: 109 | Population Apoptotic (%) [2]: 40% | Population Fragmented Nuclei (%) [2]: 6% | Population Healthy Nuclei (%) [2]: 83% | Population Hoechst High Intensity Objects (%) [2]: 18% | Population Membrane Permeable-Phenotype (%) [2]: 7% | Population Mitochondria Different-Phenotype (%) [2]: 12% | Population Mitotic Cells (%) [2]: 60% | Population Normal (%) [2]: 81% | Population Pyknosed Nuclei (%) [2]: 10% | Population Tubulin-Different-Phenotype (%) [2]: 12% | Total Cell Count [2]: 78 | Population Apoptotic (%) [7]: 60% | Population Fragmented Nuclei (%) [7]: 20% | Population Healthy Nuclei (%) [7]: 55% | Population Hoechst High Intensity Objects (%) [7]: 13% | Population Membrane Permeable-Phenotype (%) [7]: 29% | Population Mitochondria Different-Phenotype (%) [7]: 3% | Population Mitotic Cells (%) [7]: 39% | Population Normal (%) [7]: 86% | Population Pyknosed Nuclei (%) [7]: 24% | Population Tubulin-Different-Phenotype (%) [7]: 34% | Total Cell Count [7]: 134 | Population Apoptotic (%) [8]: 37% | Population Fragmented Nuclei (%) [8]: 3% | Population Healthy Nuclei (%) [8]: 87% | Population Hoechst High Intensity Objects (%) [8]: 4% | Population Membrane Permeable-Phenotype (%) [8]: 2% | Population Mitochondria Different-Phenotype (%) [8]: 10% | Population Mitotic Cells (%) [8]: 62% | Population Normal (%) [8]: 95% | Population Pyknosed Nuclei (%) [8]: 8% | Population Tubulin-Different-Phenotype (%) [8]: 25% | Total Cell Count [8]: 122 | Population Apoptotic (%) [3]: 30% | Population Fragmented Nuclei (%) [3]: 32% | Population Healthy Nuclei (%) [3]: 43% | Population Hoechst High Intensity Objects (%) [3]: 13% | Population Membrane Permeable-Phenotype (%) [3]: 20% | Population Mitochondria Different-Phenotype (%) [3]: 4% | Population Mitotic Cells (%) [3]: 69% | Population Normal (%) [3]: 86% | Population Pyknosed Nuclei (%) [3]: 23% | Population Tubulin-Different-Phenotype (%) [3]: 30% | Total Cell Count [3]: 113 | Population Apoptotic (%) [4]: 40% | Population Fragmented Nuclei (%) [4]: 5% | Population Healthy Nuclei (%) [4]: 85% | Population Hoechst High Intensity Objects (%) [4]: 11% | Population Membrane Permeable-Phenotype (%) [4]: 8% | Population Mitochondria Different-Phenotype (%) [4]: 14% | Population Mitotic Cells (%) [4]: 60% | Population Normal (%) [4]: 88% | Population Pyknosed Nuclei (%) [4]: 9% | Population Tubulin-Different-Phenotype (%) [4]: 12% | Total Cell Count [4]: 95 | Population Apoptotic (%) [9]: 62% | Population Fragmented Nuclei (%) [9]: 25% | Population Healthy Nuclei (%) [9]: 50% | Population Hoechst High Intensity Objects (%) [9]: 11% | Population Membrane Permeable-Phenotype (%) [9]: 34% | Population Mitochondria Different-Phenotype (%) [9]: 3% | Population Mitotic Cells (%) [9]: 37% | Population Normal (%) [9]: 88% | Population Pyknosed Nuclei (%) [9]: 23% | Population Tubulin-Different-Phenotype (%) [9]: 25% | Total Cell Count [9]: 129 | Population Apoptotic (%) [10]: 100% | Population Fragmented Nuclei (%) [10]: 36% | Population Healthy Nuclei (%) [10]: 61% | Population Hoechst High Intensity Objects (%) [10]: 17% | Population Membrane Permeable-Phenotype (%) [10]: 28% | Population Mitochondria Different-Phenotype (%) [10]: 2% | Population Mitotic Cells (%) [10]: 0% | Population Normal (%) [10]: 82% | Population Pyknosed Nuclei (%) [10]: 1% | Population Tubulin-Different-Phenotype (%) [10]: 20% | Total Cell Count [10]: 69 | Population Apoptotic (%) [11]: 43% | Population Fragmented Nuclei (%) [11]: 37% | Population Healthy Nuclei (%) [11]: 47% | Population Hoechst High Intensity Objects (%) [11]: 12% | Population Membrane Permeable-Phenotype (%) [11]: 11% | Population Mitochondria Different-Phenotype (%) [11]: 0% | Population Mitotic Cells (%) [11]: 56% | Population Normal (%) [11]: 87% | Population Pyknosed Nuclei (%) [11]: 14% | Population Tubulin-Different-Phenotype (%) [11]: 23% | Total Cell Count [11]: 123 | Population Apoptotic (%) [12]: 100% | Population Fragmented Nuclei (%) [12]: 36% | Population Healthy Nuclei (%) [12]: 57% | Population Hoechst High Intensity Objects (%) [12]: 13% | Population Membrane Permeable-Phenotype (%) [12]: 20% | Population Mitochondria Different-Phenotype (%) [12]: 3% | Population Mitotic Cells (%) [12]: 0% | Population Normal (%) [12]: 86% | Population Pyknosed Nuclei (%) [12]: 5% | Population Tubulin-Different-Phenotype (%) [12]: 27% | Total Cell Count [12]: 118
